Screening results as filed in PubChem BioAssay.
Most compounds without a hit are left out; they make up all but 1.2% or so of the library.
DNA FID counter = fluorescent intercalator displacement, NS3 helicase counter-screen | DNA fluorescent intercalator displacement, fluorescence | inhibition, % at 7.9 µM | 290,000 compounds, 0.17% hits; in the data active = inhibition above about 37%;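 note: 0% = vehicle and 100% = reference compound; higher means more ethidium bromide displaced from hairpin DNA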
Wee1 stabilizer = human Wee1 degradation inhibition, primary screen; 220,000 compounds, 1.2% hits; P30291; HeLa Luc-Wee1K328M stability, luciferase luminescence; 100% = proteasome inhibitor MG132 effect; reporter increase, % at 5 µM;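 active = activation above the mean of all tested compounds plus 3 SD, set per screening run, cut at about 8.8% in these data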;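 note: cells exposed to compound for 20 h before luminescence read; 0% = DMSO alone and 100% = MG132 at 30 µM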
RBBP9 inhibitor = human RBBP9 hydrolase inhibition; O75884; 220,000 compounds, 0.2% hits; inhibition, % at 7.94 µM; AID 1515; recombinant RBBP9, FP-Rh probe fluorescence polarization;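 active = inhibition above the campaign mean of all tested compounds plus 3 SD, cut at about 14% in these data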;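 note: plate controls were DMSO wells with RBBP9 for no effect and wells lacking RBBP9 protein for full effect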
Target sequence (O75884 whole entry, looked up): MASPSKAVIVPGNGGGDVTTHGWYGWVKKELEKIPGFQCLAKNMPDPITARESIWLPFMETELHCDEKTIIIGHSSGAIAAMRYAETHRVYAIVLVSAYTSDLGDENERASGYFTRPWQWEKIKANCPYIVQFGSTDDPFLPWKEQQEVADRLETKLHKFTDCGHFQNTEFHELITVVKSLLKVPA
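Assay system: recombinant human RBBP9; Reagent: Serine-hydrolase probe FP-Rh, 375 nM pre-mixing; Doses: 7.94 µM single dose, 0.794% DMSO; Incubation: 30 min then 45 min, 25 °C; Detection: fluorescence polarization (mP), excitation 525 nm, emission 598 nm; Evaluation: percent inhibition from mP, scaled between DMSO and no-protein wells.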
Rad51 HR inh = Rad51 (human) homologous recombination inhibition | inhibition, % at 10 µM | Q06609 | 200,000 compounds, 0.085% hits | hRad51 DNA strand exchange, fluorescence dequenching | AID 1385;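 active = inhibition above 40% at the single screening dose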;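 note: 0% = DMSO control wells and 100% = blanks with heterologous ssDNA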
Target sequence (Q06609 whole entry, looked up): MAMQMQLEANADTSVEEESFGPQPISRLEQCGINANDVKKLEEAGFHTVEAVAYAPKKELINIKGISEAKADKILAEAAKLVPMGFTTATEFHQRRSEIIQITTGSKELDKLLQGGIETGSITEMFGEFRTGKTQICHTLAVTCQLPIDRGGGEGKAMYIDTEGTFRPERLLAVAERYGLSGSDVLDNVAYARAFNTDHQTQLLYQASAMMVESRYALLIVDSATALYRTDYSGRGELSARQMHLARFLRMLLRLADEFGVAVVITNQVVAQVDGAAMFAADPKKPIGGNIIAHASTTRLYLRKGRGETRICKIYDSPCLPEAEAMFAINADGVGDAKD
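Test system – preformed human Rad51 ssDNA filaments · Reagent – Donor/quencher-labelled 47-bp dsDNA substrate · Incubation – 37 °C 15-min filament assembly, 30-min compound preincubation, 15-min exchange · Signal – FRET fluorescence dequenching, excitation 485 nm, emission 520 nm · Read-out – percent inhibition from fluorescence, normalised to plate control and blank means · Benchmarks – plate control and blank wells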
Starred values were filed as active, the others as inactive; nt = no result shown; ! = not active in a repeat.

SMILES	DNA FID counter	Wee1 stabilizer	RBBP9 inhibitor	Rad51 HR inh
CC(=O)N=c1sccn1CC(O)c1ccc(Br)cc1 (configuration not stated)	-10	nt	nt	nt
Cc1nnc(NC(=O)c2ccc3c(c2)OCO3)s1	-7	11*	-6	-9
COc1cc(/C=N/NC2=NCCCCC2)ccc1O	1	-3	-8	nt
O=C(CNC(=O)c1ccco1)OCc1cccc(Cl)c1	-2	9.4*	1	2
CCOC(=O)N1C2=NC(C(=O)OC)=C(C(=O)OC)[C@@H]3N(C)c4ccccc4[C@]23C[C@H]1C(=O)OC	nt	nt	nt	0
O=[N+]([O-])c1ccccc1Nc1c2ccccc2nc2ccccc12	3	0	-7	3
CN(C)c1cccc(C(=O)Nc2cccc(F)c2)c1	-3	2	-8	4
O=C1CC(N2CCN(c3ccc(C(=O)c4ccc(F)cc4)cc3)CC2)C(=O)N1 (configuration not stated)	-18	8.9*	-7	3
C#CCOCCOCCOCCNc1nc(N2CCN(C(=O)[C@H]([C@@H](C)CC)n3cc([C@@H](N)Cc4ccc(O)cc4)nn3)CC2)nc(N2CCN(C(=O)[C@H](CCCCN)n3cc([C@@H](N)CO)nn3)CC2)n1	58*	4	-10	nt
CCOc1ccc(NC(=O)CSc2nnc(N)s2)c([N+](=O)[O-])c1	-2	9.8*	-9	23
O=C1COc2ccc(C(=O)COC(=O)Cc3ccccc3F)cc2N1	-6	0	-5	22
CN(C)CCCN(CCCN(C)C)C(=S)Nc1ccc(S(=O)(=O)N2CCOCC2)cc1	37*	0	-5	nt
COc1ccc(NC(=O)CS(=O)c2cccc(C(F)(F)F)c2)cc1 (configuration not stated)	-6	nt	nt	nt
Cc1cccc(C)c1N1CCN(CCn2c(=S)[nH]c3ccccc3c2=O)CC1	-9	nt	nt	nt
CN(NS(=O)(=O)c1ccc(Cl)cc1)c1nc(C(F)(F)F)nc2ccccc12	4	3	-2	-6
CC(C)(C)OC(=O)NCCC(=O)N/N=C/c1cccc2nccnc12	-8	9.3*	-2	7
C/C=C/C(=O)OCC(=O)Nc1nc2ccc(C)cc2s1	-7	-2	1	3
CCOc1cc(Cl)c(S(=O)(=O)NCCCn2ccnc2)cc1Cl	6	nt	nt	nt
O=C(NC1CCCCC1)C(c1ccc(F)cc1)N(Cc1ccco1)C(=O)CN1C(=O)c2ccccc2S1(=O)=O (configuration not stated)	-3	9.9*	-4	-6
NC(=S)N/N=C\c1c(OCc2ccccc2Cl)ccc2ccccc12	-19	4	-28	nt
CC(C)Sc1nc(SCC(=O)NCc2ccco2)c2c3c(sc2n1)COC(C)(C)C3	-21	9.8*	-10	4
Cc1ccc(NC(=O)c2ccccc2)s1	-4	9.7*	2	-4
CCn1c(COc2ccc(Cl)cc2)nnc1SCc1nc2ccccc2[nH]1	-21	-2	-4	14
CCOC(=O)N1CCN(C(=O)c2ccc3c(c2)N(Cc2ccccc2)CCS3)CC1	-43	nt	nt	nt
COC(=O)/C(=C\Nc1cccc(Cl)c1C)c1ncc(C(F)(F)F)cc1Cl	-1	3	4	79*
SMILES	DNA FID counter	Wee1 stabilizer	RBBP9 inhibitor	Rad51 HR inh
CCOC(=O)c1c(CSC(=N)N)n(-c2ccccc2)c2cc(Br)c(OC(C)=O)cc12	14	-1	-6	20
O=C(Nc1ccc(N2CCOCC2)cc1)C1CC(=O)N(c2ccc(F)cc2)C1 (configuration not stated)	1	0	-1	8
CC(C)(C)NC(=O)NC(=O)COC(=O)CCC1CCCC1	-32	-2	-9	46*
COc1ccc(OC)c(NC(=O)c2ccccc2SC)c1	-7	2	4	5
O=C(/C=C/c1ccccc1)N1CCN(CCN2C(=O)c3cccc4cccc(c34)C2=O)CC1	-9	9.8*	-3	nt
O=C1/C(=C/c2ccccn2)SC(=S)N1Cc1ccccc1	0	11*	3	14
c1ccc(-c2noc(-c3cccc4ccccc34)n2)nc1	-13	9.1*	1	-1
CCOC(=O)c1cccc(COC(=O)c2cccc(-c3nnc(-c4ccccc4)o3)c2)c1	-1	9.7*	-6	17
O=C(c1ccccc1)N1CCN(c2ccc([N+](=O)[O-])c(NCC3CCCO3)c2)CC1 (configuration not stated)	-14	11*	-5	12
COCCCNC(=O)/C=C1\Sc2ccccc2N(Cc2ccccc2F)C1=O	-26	9.7*	6	0
CCc1ccccc1N/C(=N\S(=O)(=O)c1ccccc1)C(F)(F)F	-4	10*	-7	-6
CS(=O)(=O)N1CCN=C1SCc1ccc(Br)cc1	-5	nt	nt	nt
CC1CCCCC1NC(=S)Nc1ccc(Cl)cc1Cl (configuration not stated)	-8	9	-12	41*
CC(C)(C)c1ccc(OCCCC(=O)N2CCOCC2)cc1	-30	3	-4	-3
O=C(NC1=NCCS1)c1cccc(N2C(=O)c3ccccc3C2=O)c1	-4	3	-9	41*
COC(=O)c1ccccc1NC(=O)CSc1nccc(C)n1	-16	10*	0	-26
N=c1c2c(-c3ccccc3)c(-c3ccccc3)n(Cc3ccccc3)c2ncn1CCCn1ccnc1	40*	0	-7	-9
Cn1cc(Br)c(C(=O)Nc2sc3c(c2C#N)CCC3)n1	-5	10*	-5	5
CCOC(=O)c1c(-c2ccc(C)cc2)csc1NC(=O)CCSc1nnc2ccccn12	0	2	6	-6
Nc1cc(-c2ccccc2)ccc1O	-2	10*!	-2	-6
NC(=O)[C@@H]1CCCNc2c(I)cc([N+](=O)[O-])cc2C(=O)N[C@@H](CCCN=C(N)N)C(=O)N[C@@H](CCCN=C(N)N)C(=O)N1	47*	-1	-2	-1
COc1ccc(COc2cc(-c3cccc(OC)c3)nc3ccc(N)cc23)cc1	-15	9.5*	-11	0
COc1ccc(-c2csc(Nc3ncccc3C)n2)cc1OC	-4	2	-3	0
O=C1/C(=C2\C(=O)N(Cc3ccc(F)cc3)c3ccccc32)SC(=S)N1CCS(=O)(=O)O	39*	nt	nt	nt
COc1ccc(N2C(=O)C(=O)/C(=C(/O)c3ccc(C)cc3)C2c2cccnc2)cc1 (configuration not stated)	-12	10*	-3	nt
SMILES	DNA FID counter	Wee1 stabilizer	RBBP9 inhibitor	Rad51 HR inh
O=[N+]([O-])c1ccc(N2CCN(S(=O)(=O)c3ccc4ccccc4c3)CC2)cc1NCC1CCCO1 (configuration not stated)	1	0	-1	2
CCOC(CNC(=O)CN1C(=O)COc2ccc(S(=O)(=O)N3CC(C)CC(C)C3)cc21)OCC (configuration not stated)	-49	nt	nt	nt
CCn1cc(/C=N/NS(=O)(=O)c2ccc(OC)cc2)c(C)n1	-3	2	1	45*
Cc1nn(Cc2c(F)c(F)c(F)c(F)c2F)c(C)c1NC(=O)c1cccc(COc2ccccc2Cl)c1	-3	15*	-2	2
Cc1occc1C(=O)N/N=C/C=C\c1ccccc1[N+](=O)[O-]	-5	2	-5	13
Cc1ccc(NC(=O)OCc2cccs2)cc1	-6	nt	nt	nt
C#CCOCCOCCOCCNc1nc(N2CCN(C(=O)[C@H]([C@@H](C)CC)n3cc([C@@H](N)CC(C)C)nn3)CC2)nc(N2CCN(C(=O)[C@H](Cc3ccc(O)cc3)n3cc([C@@H](N)C(C)CC)nn3)CC2)n1 (some centres not stated)	35	1	0	7
COc1ccc(C(=O)CCC(=O)N2CCN(c3cc(C)ccc3C)CC2)cc1	-47	nt	nt	nt
Nc1[nH]c(N=NC(=O)c2ccccc2)c2ccccc12	-11	10*	-1	7
COC(=O)/C(=N\Nc1ccccc1)Sc1nnc(-c2ccc(OC)cc2)n1C	-10	2	0	5
